# In ChEMBL document CHEMBL4014350, “Alkoxyurea-Based Histone Deacetylase Inhibitors Increase Cisplatin Potency in Chemoresistant Cancer Cell Lines” (J Med Chem, 2017):
# Experiments:
# CAL-27 [1] = experiment: Potentiation of 0.5 uM cisplatin-induced cytotoxicity against human CAL27 cells assessed as decrease in cell viability measuring combination index at 500 uM preincubated for 48 hrs followed by cisplatin treatment measured after 72 hrs by MTT assay; format: functional; details: in the assay text read “at 500 nM” for “at 500 uM”
# In short: (§1)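 Cal27 and cisplatin-resistant Cal27CisR cells were preincubated with the HDAC inhibitor for 48 h, then given cisplatin in combination. Viability was read by MTT after 72 h. The combination index was computed by the Chou–Talalay method: CI > 1 is antagonism, CI = 1 is additive, and CI < 0.9 is synergism. Points with fraction affected below 0.20 were flagged.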
# CAL-27 [2] = experiment: Potentiation of 2 uM cisplatin-induced cytotoxicity against human CAL27 cells assessed as decrease in cell viability by measuring combination index at 800 uM preincubated for 48 hrs followed by cisplatin treatment measured after 72 hrs by MTT assay; format: functional; details: in the assay text read “at 800 nM” for “at 800 uM”
# In short: (§2)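 HDAC inhibitor was added 48 h before cisplatin, then cells were exposed to cisplatin for 72 h and viability was read by MTT assay. Combination index was computed by the Chou–Talalay method: CI > 1 is antagonism, CI = 1 additive, CI < 0.9 synergism. Points with fraction affected below 0.20 were flagged.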
# [3] = biological target: Histone deacetylase 1/6 (Homo sapiens) (UniProt Q13547+Q9UBN7); experiment: Inhibition of HDAC1/HDAC6 in human Cal27CisR cells assessed as potentiation of 20 uM cisplatin-induced cytotoxicity by measuring combination index at 700 nM preincubated for 48 hrs followed by cisplatin treatment measured after 72 hrs by MTT assay
# CAL-27 [4] = experiment: Potentiation of 0.316 uM cisplatin-induced cytotoxicity against human CAL27 cells assessed as decrease in cell viability by measuring combination index at 600 uM preincubated for 48 hrs followed by cisplatin treatment measured after 72 hrs by MTT assay; format: functional; details: in the assay text read “at 600 nM” for “at 600 uM”; in short: as §1
# A2780 = experiment: Antiproliferative activity against human A2780 cells measured after 72 hrs by MTT assay; format: functional, cell-based; details: A2780, 72 h
# [5] = biological target: T1, Protein deacetylase HDAC6 (Homo sapiens, UniProt Q9UBN7); experiment: Inhibition of full length human recombinant N-terminal GST-tagged HDAC6 expressed in baculovirus infected sf9 cells Z-(Ac)Lys-AMC as substrate measured after 90 mins by fluorescence assay
# T1 sequence (Q9UBN7 whole entry): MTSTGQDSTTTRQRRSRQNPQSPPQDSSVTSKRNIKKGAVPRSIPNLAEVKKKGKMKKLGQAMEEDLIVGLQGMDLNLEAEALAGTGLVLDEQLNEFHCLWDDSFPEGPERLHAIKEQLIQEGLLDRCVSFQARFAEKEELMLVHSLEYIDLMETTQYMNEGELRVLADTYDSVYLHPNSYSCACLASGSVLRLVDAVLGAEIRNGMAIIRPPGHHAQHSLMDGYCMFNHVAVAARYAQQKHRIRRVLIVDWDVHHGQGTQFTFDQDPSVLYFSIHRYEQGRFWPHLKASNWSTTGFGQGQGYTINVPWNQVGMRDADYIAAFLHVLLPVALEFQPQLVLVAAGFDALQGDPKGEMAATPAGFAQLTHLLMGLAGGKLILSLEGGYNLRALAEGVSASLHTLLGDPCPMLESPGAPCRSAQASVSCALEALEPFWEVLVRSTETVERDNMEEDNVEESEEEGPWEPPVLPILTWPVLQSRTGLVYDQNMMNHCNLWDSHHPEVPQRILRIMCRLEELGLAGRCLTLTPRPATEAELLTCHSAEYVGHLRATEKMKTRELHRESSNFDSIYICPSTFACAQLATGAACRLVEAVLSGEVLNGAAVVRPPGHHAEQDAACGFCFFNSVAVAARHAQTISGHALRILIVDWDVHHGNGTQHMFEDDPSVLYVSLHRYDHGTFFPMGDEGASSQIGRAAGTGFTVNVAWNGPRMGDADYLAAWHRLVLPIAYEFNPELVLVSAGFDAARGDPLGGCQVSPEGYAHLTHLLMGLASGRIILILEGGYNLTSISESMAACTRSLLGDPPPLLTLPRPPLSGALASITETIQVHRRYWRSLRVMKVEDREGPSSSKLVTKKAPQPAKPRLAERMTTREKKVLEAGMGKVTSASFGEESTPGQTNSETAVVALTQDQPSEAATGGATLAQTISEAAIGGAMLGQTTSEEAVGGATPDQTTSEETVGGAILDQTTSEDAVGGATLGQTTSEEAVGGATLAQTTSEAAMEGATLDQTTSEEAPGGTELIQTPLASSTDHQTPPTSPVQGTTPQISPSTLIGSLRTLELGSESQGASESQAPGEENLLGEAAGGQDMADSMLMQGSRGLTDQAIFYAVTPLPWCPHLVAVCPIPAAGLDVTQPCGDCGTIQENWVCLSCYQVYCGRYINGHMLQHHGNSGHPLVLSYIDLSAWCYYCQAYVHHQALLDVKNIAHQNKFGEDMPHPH
# CAL-27 [6] = experiment: Potentiation of 1 uM cisplatin-induced cytotoxicity against human CAL27 cells assessed as decrease in cell viability by measuring combination index at 800 uM preincubated for 48 hrs followed by cisplatin treatment measured after 72 hrs by MTT assay; format: functional; in short: as §2
# CAL-27 [7] = experiment: Potentiation of 0.5 uM cisplatin-induced cytotoxicity against human CAL27 cells assessed as decrease in cell viability by measuring combination index at 800 uM preincubated for 48 hrs followed by cisplatin treatment measured after 72 hrs by MTT assay; format: functional; in short: as §1
# A2780cisR = experiment: Antiproliferative activity against human A2780cisR cells measured after 72 hrs by MTT assay; format: functional, cell-based
# Homo sapiens = species on record: Homo sapiens; experiment: Selectivity index, ratio of IC50 for recombinant full length human C-terminal FLAG/His-tagged HDAC1 expressed in baculovirus infected sf9 cells to IC50 for full length human recombinant N-terminal GST-tagged HDAC6 expressed in baculovirus infected sf9 cells
# In short: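 Ratio of isolated-enzyme IC50 values. HDAC1, HDAC6 and HDAC8 IC50s were each the mean ± SD of three independent experiments.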
# Histone deacetylase 8 = biological target: T2, Histone deacetylase 8 (Homo sapiens, UniProt Q9BY41); experiment: Inhibition of human HDAC8 using Z-L-Lys(epsilon-trifluoroacetyl)-AMC as substrate measured after 90 mins by fluorescence assay
# T2 sequence (Q9BY41 whole entry): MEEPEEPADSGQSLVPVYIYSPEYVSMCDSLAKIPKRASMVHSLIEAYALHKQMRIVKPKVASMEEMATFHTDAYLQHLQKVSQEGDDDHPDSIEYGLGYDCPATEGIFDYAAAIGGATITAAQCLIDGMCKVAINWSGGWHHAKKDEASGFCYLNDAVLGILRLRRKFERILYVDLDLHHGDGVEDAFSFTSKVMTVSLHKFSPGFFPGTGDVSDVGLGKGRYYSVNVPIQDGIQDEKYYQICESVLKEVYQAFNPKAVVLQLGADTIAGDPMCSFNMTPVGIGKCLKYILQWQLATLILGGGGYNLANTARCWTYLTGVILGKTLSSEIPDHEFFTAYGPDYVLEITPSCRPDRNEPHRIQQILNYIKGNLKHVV
# Histone deacetylase 1/6 (Homo sapiens), sequence (Q13547 whole entry, looked up, one chain of several): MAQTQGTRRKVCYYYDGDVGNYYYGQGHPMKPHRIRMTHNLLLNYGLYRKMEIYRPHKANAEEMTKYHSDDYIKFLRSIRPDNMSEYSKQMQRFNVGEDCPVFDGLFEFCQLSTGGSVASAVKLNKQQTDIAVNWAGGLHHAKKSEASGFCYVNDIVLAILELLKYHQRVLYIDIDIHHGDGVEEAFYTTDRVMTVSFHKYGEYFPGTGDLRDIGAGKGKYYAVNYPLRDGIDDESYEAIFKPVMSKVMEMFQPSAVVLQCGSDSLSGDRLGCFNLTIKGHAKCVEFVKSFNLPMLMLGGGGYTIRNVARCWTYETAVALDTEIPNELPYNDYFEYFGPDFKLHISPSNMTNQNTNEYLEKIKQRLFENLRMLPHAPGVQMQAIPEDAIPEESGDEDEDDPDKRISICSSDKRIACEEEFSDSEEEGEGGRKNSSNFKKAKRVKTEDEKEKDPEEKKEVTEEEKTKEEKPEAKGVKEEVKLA
IC50 (A2780),IC50 [5],IC50 (A2780cisR),IC50 (Histone deacetylase 8),Structure (SMILES),CI (CAL-27 [1]),CI (CAL-27 [2]),CI [3],CI (CAL-27 [4]),CI (CAL-27 [6]),CI (CAL-27 [7]),Ratio IC50 (Homo sapiens)
1200 nM,6.1 nM,400 nM,1080 nM,COc1cc(NC(=O)NOCCCCCC(=O)NO)c2ncccc2c1,0.87,0.43,0.37,0.79,0.56,0.93,< 15
1100 nM,24.8 nM,300 nM,1220 nM,COc1cc(NC(=O)NOCCCCCC(=O)NO)c2nccc(C)c2c1,0.49,0.38,0.25,0.93,0.41,0.51,< 15
800 nM,2.8 nM,400 nM,1540 nM,COc1cc(NC(=O)NOCCCCCC(=O)NO)c2nc(OC)cc(C)c2c1,0.66,0.66,0.21,0.71,0.69,0.79,15
